A short description of series [1]: Cmax in Beagle dog at 5 mg/kg, po. Format: ADME, organism-based, Canis lupus familiaris. The arrangement: dose 5 mg/kg, route oral. The conditions noted are these: in vivo. The procedure, abridged:
(§1)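 Male beagle dogs (8.0-11.0 kg) dosed iv or po (5 mg/kg oral suspension in 0.5% methylcellulose with 1% Tween-80); plasma sampled 0.25-24 h; liquid-liquid extraction with hexane/ether, LC/MS/MS, quantitation limit 1 ng/mL (2.42 nM); noncompartmental parameters as free base.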

Series [2] deals with T1, Alpha-2C adrenergic receptor (Homo sapiens, UniProt P18825).
T1 sequence (P18825 whole entry): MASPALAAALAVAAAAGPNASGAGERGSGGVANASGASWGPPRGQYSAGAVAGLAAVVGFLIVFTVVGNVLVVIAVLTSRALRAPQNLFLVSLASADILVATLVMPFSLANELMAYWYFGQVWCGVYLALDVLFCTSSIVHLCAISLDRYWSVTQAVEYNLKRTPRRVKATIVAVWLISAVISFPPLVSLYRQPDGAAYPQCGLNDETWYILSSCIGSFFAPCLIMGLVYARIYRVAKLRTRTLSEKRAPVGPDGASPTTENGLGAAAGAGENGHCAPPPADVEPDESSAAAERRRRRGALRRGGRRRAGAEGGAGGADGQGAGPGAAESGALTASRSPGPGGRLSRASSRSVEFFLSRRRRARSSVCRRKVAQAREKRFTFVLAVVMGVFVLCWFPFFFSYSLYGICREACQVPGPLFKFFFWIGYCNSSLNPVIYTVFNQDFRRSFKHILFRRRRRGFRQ
Put plainly: Binding affinity to adrenergic alpha2c receptor.

Series [3] concerns the target D(1A) dopamine receptor (Homo sapiens, UniProt P21728). As to the kind of experiment: Binding affinity to dopamine D1 receptor.
Series [4] has as its target D(2) dopamine receptor (Homo sapiens, UniProt P14416). Put plainly: Binding affinity to dopamine D2 receptor.
Series [5] is described as follows: Clearance in Beagle dog at 5 mg/kg, iv. Format: ADME, organism-based, Canis lupus familiaris. The arrangement: dose 5 mg/kg, route intravenous. The note with it: in vivo. The essentials: as §1
Series [6] can be described thus: Binding affinity to serotonin receptor.
A short description of series [7]: Oral bioavailability in Beagle dog at 5 mg/kg. The format is ADME, organism-based, Canis lupus familiaris. The note with it: in vivo. The procedure, abridged: as §1
Series [8] has as its target T2, Alpha-1A adrenergic receptor (Homo sapiens, UniProt P35348).
T2 sequence (P35348 whole entry): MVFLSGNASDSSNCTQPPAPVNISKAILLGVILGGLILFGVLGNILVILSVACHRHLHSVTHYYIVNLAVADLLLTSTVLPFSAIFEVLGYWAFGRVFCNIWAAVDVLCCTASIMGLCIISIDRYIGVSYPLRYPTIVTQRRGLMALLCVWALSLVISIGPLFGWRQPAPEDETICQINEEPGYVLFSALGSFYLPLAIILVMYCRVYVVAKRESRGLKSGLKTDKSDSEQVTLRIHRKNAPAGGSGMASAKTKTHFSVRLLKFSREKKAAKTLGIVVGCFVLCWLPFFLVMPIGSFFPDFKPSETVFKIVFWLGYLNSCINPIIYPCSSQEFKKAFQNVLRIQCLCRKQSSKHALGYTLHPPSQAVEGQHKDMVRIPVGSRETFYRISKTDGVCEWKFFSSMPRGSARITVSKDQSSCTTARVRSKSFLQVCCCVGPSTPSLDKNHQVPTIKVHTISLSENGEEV
Put plainly: Binding affinity to adrenergic Alpha-1A receptor.

The target in series [9] is T3, Alpha-2B adrenergic receptor (Homo sapiens, UniProt P18089).
T3 sequence (P18089 whole entry): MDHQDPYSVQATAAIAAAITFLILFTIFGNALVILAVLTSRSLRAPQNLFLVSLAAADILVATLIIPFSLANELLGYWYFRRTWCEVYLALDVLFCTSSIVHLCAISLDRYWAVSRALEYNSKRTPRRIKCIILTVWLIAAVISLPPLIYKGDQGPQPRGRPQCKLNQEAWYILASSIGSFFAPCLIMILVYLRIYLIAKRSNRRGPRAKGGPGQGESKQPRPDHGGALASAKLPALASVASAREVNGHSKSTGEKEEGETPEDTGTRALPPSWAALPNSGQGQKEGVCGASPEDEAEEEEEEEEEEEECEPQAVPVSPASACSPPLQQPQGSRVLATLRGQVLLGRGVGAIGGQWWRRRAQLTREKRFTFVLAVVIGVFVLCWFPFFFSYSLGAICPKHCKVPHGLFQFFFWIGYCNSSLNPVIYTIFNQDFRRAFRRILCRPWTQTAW
Put plainly: Binding affinity to adrenergic alpha2b receptor.

In series [10] the target is Vasopressin V1a receptor (Homo sapiens, UniProt P37288). Put plainly: Binding affinity to vasopressin V1 receptor.
Series [11] has as its target T4, Corticotropin-releasing factor receptor 1 (Rattus norvegicus) (UniProt P35353).
T4 sequence (whole entry): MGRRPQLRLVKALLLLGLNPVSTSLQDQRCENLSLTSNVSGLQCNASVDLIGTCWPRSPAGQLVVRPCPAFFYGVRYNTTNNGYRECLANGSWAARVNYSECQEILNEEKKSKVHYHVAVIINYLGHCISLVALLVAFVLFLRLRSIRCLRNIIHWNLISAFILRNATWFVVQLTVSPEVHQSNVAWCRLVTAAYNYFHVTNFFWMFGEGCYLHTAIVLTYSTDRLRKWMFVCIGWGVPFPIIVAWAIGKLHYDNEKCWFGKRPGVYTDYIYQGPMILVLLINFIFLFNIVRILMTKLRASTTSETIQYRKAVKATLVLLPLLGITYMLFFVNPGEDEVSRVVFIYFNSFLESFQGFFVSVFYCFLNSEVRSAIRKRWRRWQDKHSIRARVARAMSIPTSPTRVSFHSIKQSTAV
As to the kind of experiment: Agonist activity at CRF1 receptor in rat brain homogenates assessed as CRF-stimulted cAMP production. Format: functional, tissue-based. Background: Changes in cAMP serve as a functional read-out for many G protein-coupled receptors.

In series [12] the target is T5, Corticotropin-releasing factor receptor 2 (Homo sapiens) (UniProt Q13324).
T5 sequence (whole entry): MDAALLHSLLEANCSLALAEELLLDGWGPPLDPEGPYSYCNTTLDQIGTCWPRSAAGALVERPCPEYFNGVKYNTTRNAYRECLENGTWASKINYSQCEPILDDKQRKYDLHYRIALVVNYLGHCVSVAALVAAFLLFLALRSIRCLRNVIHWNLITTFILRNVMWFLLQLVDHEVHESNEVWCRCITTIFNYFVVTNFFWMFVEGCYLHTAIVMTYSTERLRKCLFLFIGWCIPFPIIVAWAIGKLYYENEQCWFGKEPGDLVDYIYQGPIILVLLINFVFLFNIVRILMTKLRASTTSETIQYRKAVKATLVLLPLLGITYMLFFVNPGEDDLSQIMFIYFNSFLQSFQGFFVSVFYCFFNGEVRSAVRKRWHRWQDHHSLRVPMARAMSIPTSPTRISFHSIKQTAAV
Put plainly: Antagonist activity at human cloned CRF2alpha receptor expressed in HEK293 cells. Format: functional, cell-based.

Series [13] is described as follows: Volume of distribution at steady state in Beagle dog at 5 mg/kg, iv. The conditions noted are these: in vivo, read-out: Vdss. The arrangement: dose 5 mg/kg, route intravenous. The format is ADME, organism-based, Canis lupus familiaris. The procedure, abridged:
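Male beagle dogs (8.0-11.0 kg) dosed intravenously. Plasma sampled at 0.25, 0.5, 1, 2, 4, 6, 8, 12 and 24 h after dosing. Liquid–liquid extraction in hexane/ether, then LC/MS/MS assay (quantitation limit 1 ng/mL). Concentrations expressed as free base. Parameters obtained by noncompartmental analysis as for rat. Mean ± SD.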

Series [14] can be described thus: Tmax in Beagle dog at 5 mg/kg, po. Format: ADME, organism-based, Canis lupus familiaris. More on the design: dose 5 mg/kg, route oral. The conditions noted are these: in vivo. The procedure, abridged:
as §1

Series [15] in a line: Elimination half life in Beagle dog at 5 mg/kg, iv. The conditions noted are these: in vivo, read-out: beta t1/2 (converted). The arrangement: dose 5 mg/kg, route intravenous. Format: ADME, organism-based, Canis lupus familiaris. The essentials: as §1

Structures are written as SMILES. The source made the active and inactive calls. The calls are words filed in the database; no cut-off is given here.

Vasopressin V1a receptor, sequence (P37288 whole entry): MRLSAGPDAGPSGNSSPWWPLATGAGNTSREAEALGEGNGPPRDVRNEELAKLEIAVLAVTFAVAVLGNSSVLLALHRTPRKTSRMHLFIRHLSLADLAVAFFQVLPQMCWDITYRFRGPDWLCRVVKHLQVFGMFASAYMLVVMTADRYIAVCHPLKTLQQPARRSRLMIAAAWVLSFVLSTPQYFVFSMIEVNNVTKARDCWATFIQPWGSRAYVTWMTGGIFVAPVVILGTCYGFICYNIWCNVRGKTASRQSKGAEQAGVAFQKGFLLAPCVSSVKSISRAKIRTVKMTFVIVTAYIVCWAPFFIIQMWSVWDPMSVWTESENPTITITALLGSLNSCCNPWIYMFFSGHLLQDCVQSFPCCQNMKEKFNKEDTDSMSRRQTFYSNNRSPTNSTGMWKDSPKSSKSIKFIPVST
D(1A) dopamine receptor, sequence (P21728 whole entry): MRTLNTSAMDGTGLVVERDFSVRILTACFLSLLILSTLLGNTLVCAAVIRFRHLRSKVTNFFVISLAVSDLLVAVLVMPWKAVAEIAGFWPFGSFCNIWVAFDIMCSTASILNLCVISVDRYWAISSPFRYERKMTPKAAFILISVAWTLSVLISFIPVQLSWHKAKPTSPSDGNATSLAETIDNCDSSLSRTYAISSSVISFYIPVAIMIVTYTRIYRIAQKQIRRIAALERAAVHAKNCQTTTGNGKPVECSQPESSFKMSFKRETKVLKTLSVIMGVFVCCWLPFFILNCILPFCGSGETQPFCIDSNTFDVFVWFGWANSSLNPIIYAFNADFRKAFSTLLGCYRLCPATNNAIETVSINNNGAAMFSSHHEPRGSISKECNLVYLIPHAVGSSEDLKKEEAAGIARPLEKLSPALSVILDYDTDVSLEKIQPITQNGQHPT
D(2) dopamine receptor, sequence (P14416 whole entry): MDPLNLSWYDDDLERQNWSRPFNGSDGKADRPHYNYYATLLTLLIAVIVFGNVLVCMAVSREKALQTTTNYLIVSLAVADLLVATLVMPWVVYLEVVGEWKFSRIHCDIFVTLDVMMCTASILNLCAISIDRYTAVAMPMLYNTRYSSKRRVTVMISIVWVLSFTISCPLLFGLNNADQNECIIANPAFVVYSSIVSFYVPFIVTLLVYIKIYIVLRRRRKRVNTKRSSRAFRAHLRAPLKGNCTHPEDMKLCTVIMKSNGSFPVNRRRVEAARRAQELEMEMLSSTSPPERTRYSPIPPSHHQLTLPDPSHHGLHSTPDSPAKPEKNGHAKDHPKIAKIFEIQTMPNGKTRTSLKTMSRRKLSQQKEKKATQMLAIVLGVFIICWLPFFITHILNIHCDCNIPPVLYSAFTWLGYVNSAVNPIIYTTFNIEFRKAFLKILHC

`COCCN(CCOC)c1nc(C)nc2c(-c3cc(C)c(OC)cc3C)c(C)nn12` displayed a Cmax in [1] of 1220 nM. Further, the half-maximal inhibitory concentration (IC50) in series [2], in series [3], in series [4], in series [6], in [8] and in [9] was above 1000 nM throughout. In [10], this molecule gave a 50% inhibitory concentration (IC50) above 1000 nM. For the same molecule, the clearance in [5] was 11 mL/min/kg. The same molecule came in with a bioavailability in series [7] of 48%. Further, the result in series [11] and in series [12] was inactive. The Vd in series [13] was determined as 23.7 L/kg. In addition, the time of peak concentration (Tmax) in series [14] was 0.8 h. The half-life in series [15] was 40.2 h.

Consider `COCCN(CCOC)c1nc(C)nc2c(-c3ccc(OC)cc3C)c(C)nn12`, for which, in series [1], the Cmax was 2380 nM. Also, the half-maximal inhibitory concentration (IC50) in series [2], in series [3], in [4], in series [6], in [8] and in series [9] was above 1000 nM each time. In series [10], the IC50 was above 1000 nM. The molecule also gave a clearance in series [5] of 20 mL/min/kg. Moreover, the bioavailability in series [7] stood at 34%. Moreover, the outcome in series [11] and in [12] was inactive. Besides, the Vd in series [13] is 18.4 L/kg. The time to peak (Tmax) in [14] is 0.5 h. Also, the half-life in [15] is 27.3 h.

For the molecule `CCC(CC)Nc1nc(C)nc2c(-c3cc(F)c(OC)cc3Cl)c(C)nn12`, the half-maximal inhibitory concentration (IC50) in [2], in series [3], in [4], in [6], in series [8] and in [9] was above 1000 nM in each case. The half-maximal inhibitory concentration (IC50) in series [10] is above 1000 nM. For the same molecule, the result in series [11] and in [12] was inactive.

As for `CC[C@@H](C)Nc1nc(C)nc2c(-c3c(C)cc(OC)cc3OC)c(C)nn12`, the 50% inhibitory concentration (IC50) in series [2], in series [3], in series [4], in series [6], in series [8] and in [9] was above 1000 nM throughout. Further, in [10], the IC50 was above 1000 nM. For the same molecule, the result in series [11] and in series [12] was inactive.

For orientation: Cmax means the peak of the concentration-time curve. The IC50 is the midpoint of a concentration-inhibition curve. The low end stands for inhibition by little substance, the high end for a need for much substance. One may read the clearance as a measure of how efficiently the substance is removed, as volume per time. A low value points to inefficient removal. The bioavailability is dose-corrected exposure relative to a reference, in per cent. As usually defined, the Tmax is the time from dosing to the highest level.

These data come from ChEMBL document CHEMBL1138477, “8-(4-Methoxyphenyl)pyrazolo[1,5-a]-1,3,5-triazines: selective and centrally active corticotropin-releasing factor receptor-1 (CRF1) antagonists” (J Med Chem, 2009).
